In the library only some 2.3% were active in any assay of this set; here they are far more common.
PGC1a acetyl inh: inhibitors of PGC1a acetylation signal, primary screen, cell-based, U2OS, AlphaScreen, inhibitor mode; inhibition, % at 15.6 µM; AID 651687, 2012; 350,000 compounds, 0.17% hits; AlphaScreen anti-acetyl-lysine; with virally co-expressed GCN5 acetyltransferase;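 active = every replicate shows inhibition of at least 40%; inconclusive = mean inhibition at least 40% but some replicate below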;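 also: 0% = neutral control wells and 100% = positive control wells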
EWS-Fli block: EWS/Fli-driven NR0B1 reporter inhibitors, primary screen, A673 cells, NR0B1 luciferase, luminescence, MLPCN library. viability-normalised. inhibition, % at 12.6 µM. 350,000 compounds, 0.67% hits;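 active = mean inhibition of at least 50% after viability correction, with every replicate also passing that limit; inconclusive = mean reaches 50% but only one of two replicates passes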;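 also: firefly luciferase signal divided by Alamar Blue viability fluorescence both relative to DMSO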
CFTR F508del cor: F508del CFTR correction, initial screen, CFBE line, single point; CFBE cells, YFP halide quenching; stimulated with forskolin plus potentiator P3; % fluorescence drop versus neutral controls; activity (quench increase), % at 7.58 µM; 350,000 compounds, 0.36% hits; AID 720511, 2013;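 active = mean added fluorescence quench of at least 8% versus neutral control, with both replicates also reaching 8%; inconclusive = only one of the mean or replicate conditions met; inactive = mean below 8% and not both replicates reaching 8%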;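 also: cells transiently co-express mutant CFTR-F508del with the halide-sensitive YFP; corrector assay measuring rescue of mutant channel to the surface after 24 h compound exposure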
HIV Env fusion: inhibitors of HIV-1 Env-driven cell-cell fusion, primary screen, HeLa-JRFL effector, CEM21 target cells, luciferase; inhibition, % at 12.3 µM; 360,000 compounds, 1.1% hits; AID 651610, 2012;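 active = mean replicate inhibition score of at least 50 and every replicate individually at or above 50; inconclusive = only one of the two criteria met; inactive = mean below 50 and not all replicates reaching 50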;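 also: 0% = plate neutral controls and 100% = maraviroc near 300 nM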
PAX8 reporter: inhibitors of PAX8-driven TPO luciferase reporter, primary screen, RMG-I cells, single concentration; inhibition, % at 12.6 µM; AID 652154, 2013; SteadyGlo, 24 h; 360,000 compounds, 1.2% hits;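 active = mean replicate inhibition at least 60% with every replicate also reaching 60%; inconclusive = only one of the two criteria is met; inactive = mean below 60% and not all replicates reaching 60%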;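 also: luciferase light reporting Pax8 driven TPO promoter activity; plate controls were median of neutral control wells for no effect and mitoxantrone controls for full effect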
FN deposition inh: inhibitors of fibronectin matrix deposition, primary screen, AH1F cells, Alexa488-fibronectin fluorescence, plate reader; inhibition, % at 12.6 µM; AH1F fibroblasts, overnight; 350,000 compounds, 0.086% hits;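 active = mean inhibition across replicates of 30% or more, regardless of how many single replicates reach that level; inconclusive = mean under 30% yet at least half of replicates reach 30%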;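 also: positive control wells lacked labelled fibronectin entirely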
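Material: AH1F fibroblast monolayer depositing Alexa488-labelled fibronectin into matrix | Input: 10000 AH1F cells/well | Medium: DMEM plus 2% serum, read in PBS | Reagent: Alexa488-fibronectin, 24 nM final in well | Compound dosing: One dose per compound, pinned | Schedule: 1 h adhesion, overnight exposure | Measured by: Fluorescence at 485 nm excitation, 525 nm emission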
An asterisk follows results filed as active; ? = inconclusive; . = not tested or not shown; [ ] = another dose, or the depositor's remark.

SMILES | PGC1a acetyl inh | EWS-Fli block | CFTR F508del cor | HIV Env fusion | PAX8 reporter | FN deposition inh
CNC(=O)C1CCC(=O)N1Cc1ccccc1Cl (stereo not drawn) | -4 | . | . | -11 | . | 0
O=C1C=CC(=O)N1c1ccccc1N1C(=O)C=CC1=O | -39 | 34 | -4 | -65 | ? | 40*
Cc1cc(C2=NNC(=NC3CC3)SC2)c(C)n1-c1ccccc1 | . | 89* | -1 | 40 | 77* | 6
CCCCOc1ccc(C(=O)CCN2CCOCC2)cc1 | 0 | -9 | 2 | 10 | 69* | 3
COc1ccc2c(c1)OC/C(=C/c1cccs1)C2=O | . | -26 | . | -2 | 112* | 1
O=C([C@H]1O[C@@H](n2ccc(=O)[nH]c2=O)[C@H](O)[C@@H]1O)N1CCN(Cc2ccccn2)CC1 | . | 2 | 1 | 57* | -13 | -2
Cc1cc(C)c(S(=O)(=O)/N=C2\C=C(NS(=O)(=O)c3ccccc3)C(=O)c3ccccc32)c(C)c1 | . | . | -1 | 11 | 24 | 18
CCc1ccc2c(c1)C(=O)C(=O)N2CCS(=O)(=O)c1ccccc1 | 8 | . | 0 | -1 | -15 | 0
O=C(CCCN1CCC(O)(c2cccc(C(F)(F)F)c2)CC1)c1ccc(F)cc1 | . | 11 | 8.3* | 2 | 3 | 4
C[C@@H]1CN([C@H](C)CO)C(=O)c2cc(NS(=O)(=O)c3ccc(Cl)cc3)ccc2O[C@@H](C)CCCCO[C@@H]1CN(C)Cc1ccc(Cl)c(Cl)c1 | -23 | 15 | 2 | 18[16.7 µM] | 98* | -1
CC(=O)N(C)C[C@@H]1Oc2c(NS(C)(=O)=O)cccc2C(=O)N(C)C[C@H]1C | . | . | . | . | . | -5
CN(c1cc2c(c3c1ccn3C)C1CCC2C1)C1CCCCC1 (stereo not drawn) | 78* | 7 | 2 | -10 | 4 | 13
CCNC(=S)NNC(=O)CC(C)C | . | 3 | 9.5* | -4 | 8 | -11
OC[C@@H]1CN(Cc2ccc(-c3ccccc3)cc2)C[C@H](n2cnc3c(NCc4ccc(F)cc4)ncnc32)O1 | . | 26 | 0 | 51 | 84* | 11
COc1ccc(Nc2nc(N3CCCC3)nc(N3CCOCC3)n2)cc1 | . | -3 | 3 | 19 | 4 | -1
CCOC(=O)[C@@H]1[C@H]2COc3ccc(Br)cc3[C@@H]2N2C(=O)N(c3ccccc3)C(=O)[C@@]12C | . | 6 | 1 | 87* | -22 | 5
CCCCNc1c(-c2ccc(SC(C)CC)c(OC)c2)nc2ccc(C)cn12 (stereo not drawn) | -10 | 26 | 8.3* | 39 | ? | -5
O=S(=O)(N[C@@H]1CC[C@@H](CCn2cc(-c3ccccn3)nn2)O[C@H]1CO)c1cccc(F)c1 | 12 | -5 | 1 | 1[16.7 µM] | 8 | 3
C[C@@H]1CC=CCCNC(=O)[C@@H](C)N(C)C(=O)c2ccccc2O1 (mixture of isomers) | . | . | . | . | . | 5
Cc1ccc(S(=O)(=O)Nc2ccc3c(c2)C(=O)N([C@H](C)CO)C[C@@H](C)[C@H](CN(C)C(=O)Nc2cccc4ccccc24)OCCCC[C@@H](C)O3)cc1 | -12 | 18 | 2 | 7[16.7 µM] | 79* | -3
COc1ccc(-c2oc3cc(O)c(OC)c(O)c3c(=O)c2OC)cc1O | -8 | 36 | 3 | -37 | 63* | -4
CCOC(=O)CNC(=O)OC1CCN2Cc3ccccc3N=C12 (stereo not drawn) | 78* | 3 | 2 | -6 | 9 | -3
COc1ccc(CN(C)C[C@H]2OCCCC[C@H](C)Oc3ccc(NS(=O)(=O)c4cccs4)cc3C(=O)N([C@H](C)CO)C[C@H]2C)cc1 | -3 | 0 | 0 | 13[16.7 µM] | 6 | .
O=C(O)CSCC(=O)Nc1ccc(Cl)cc1C(F)(F)F | . | -10 | . | 12 | 3 | .
CC(=O)Oc1c(C)cc(Cl)cc1C(=O)Nc1ccc([N+](=O)[O-])cc1Cl | . | -12 | 13* | ? | 42 | .
CCC(=NC(C)c1ccccc1)c1c(O)n(C)c(=O)n(C)c1=O (stereo not drawn) | 10 | . | . | 60* | . | .
Cc1[nH]n(-c2ccccc2)c(=O)c1N=Nc1ccccc1O | 9 | 13 | 2 | 26 | 66* | 5
COc1cccc(-c2ccc3c(c2)[C@H]2[C@H](CCN2S(=O)(=O)c2ccccc2OC)[C@@H](CO)N3C)c1 | -8 | -5 | 6 | . | 92* | 2
CCCCC(=O)N1CCN(c2ccc(OC)cc2[N+](=O)[O-])CC1 | . | 14 | 1 | . | 87* | 1

Compound activity as filed in PubChem BioAssay.
